Source: PubChem (The Scripps Research Institute Molecular Screening Center)
NPY1 pot ag = human NPY-Y1 potentiation or agonism, primary screen; P25929; NPY-Y1 expressing cells, potentiator/agonist activation; activation, % at 3.6 µM; 220,000 compounds, 0.37% hits; in the data active means activation above about 33%, passing the limit was not always enough;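 further: cells stimulated with NPY at EC10 then isoproterenol at EC100; 0% = low agonist plus stimulus and 100% = saturating agonist plus stimulus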
NPY Y1 blocker = NPY-Y1 (human) receptor antagonism | inhibition, % at 3.6 µM | P25929 | 200,000 compounds, 1% hits | HEK293-CNG Y1 cells, membrane potential fluorescence; NPY at EC95, then isoproterenol;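 active means inhibition above the campaign mean inhibition of all tested compounds plus 3 SD, cut at about 20% in these data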;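 further: 0% = DMSO wells given NPY plus isoproterenol and 100% = isoproterenol alone without NPY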
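Material: HEK293 Y1/CNG channel cell line | Also added: NPY (25 nM), isoproterenol (1 µM), Ro 20-1724 (25 µM) | Compound: One concentration, 3.6 µM, in 0.4% DMSO | Schedule: 3 h dye uptake, 1 h room-temperature compound, 45 min post-isoproterenol | Signal: Membrane-potential fluorescent dye readout | Read-out: % inhibition of NPY effect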
NPY-Y2 antag = antagonists of human neuropeptide Y receptor Y2; P49146; NPY-Y2 expressing cells, antagonist mode; inhibition, % at 2.7 µM; 140,000 compounds, 0.99% hits;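 further: 0% = vehicle with agonist challenge and 100% = reference antagonist with challenge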
Target sequence (P49146 whole entry, looked up): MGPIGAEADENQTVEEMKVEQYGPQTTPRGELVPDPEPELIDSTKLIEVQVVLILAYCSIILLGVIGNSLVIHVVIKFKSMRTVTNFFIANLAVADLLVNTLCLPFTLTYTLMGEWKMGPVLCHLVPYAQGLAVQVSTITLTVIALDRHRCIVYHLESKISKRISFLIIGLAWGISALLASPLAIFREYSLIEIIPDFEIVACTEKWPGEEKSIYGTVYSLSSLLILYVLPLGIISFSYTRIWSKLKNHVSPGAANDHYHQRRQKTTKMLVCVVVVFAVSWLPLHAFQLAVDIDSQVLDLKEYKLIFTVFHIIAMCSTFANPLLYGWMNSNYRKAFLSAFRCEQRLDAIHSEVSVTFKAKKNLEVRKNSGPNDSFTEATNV
NPY2 pot ag = human NPY-Y2 potentiation or agonism, primary screen; P49146; cells expressing NPY-Y2, potentiator/agonist read-out; activation, % at 3.6 µM; 220,000 compounds, 0.45% hits; AID 1359; in the data active means activation above about 27%;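 further: cells stimulated with NPY near EC25 plus isoproterenol at EC100; 0% = vehicle plus submaximal agonist and 100% = vehicle plus saturating agonist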
NPY-Y1 ant conf = human NPY-Y1 antagonism, confirmation. inhibition, % at 3.6 µM. shares compounds with NPY Y1 blocker. AID 1254. 1,200 compounds, 21% hits. HEK293-CNG NPY-Y1, membrane potential fluorescence, cAMP; NPY challenge against isoproterenol-raised cAMP; in the data active means inhibition above about 20%;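 further: 0% = vehicle with agonist plus stimulus and 100% = stimulus alone without agonist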
NPY-Y2 antag ct = counter-screen for NPY-Y1 antagonists: human NPY-Y2 antagonism. shares compounds with NPY Y1 blocker. inhibition, % at 3.6 µM. 1,200 compounds, 28% hits. HEK293 NPY-Y2 CNG membrane potential fluorescence; cells given NPY, then isoproterenol;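 further: 0% = DMSO with agonist challenge and 100% = reference antagonist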
Starred values were filed as active, the others as inactive. This is a sample that favours compounds with a hit; in the whole collection about 1.8% have one here. Unless noted, no stated cut-off is given here; in the data, active means inhibition above about 17%; inactive means the rest.

COc1ccc(C(=O)Nc2ccc(-c3ccc(C)o3)cc2)cc1S(=O)(=O)N1CCOCC1 was read as NPY1 pot ag 23, NPY Y1 blocker 20*, NPY-Y2 antag 0, NPY2 pot ag 15, NPY-Y1 ant conf 16 and NPY-Y2 antag ct 14.
`O=C1N(Cc2cccc(Cl)c2)C[C@@H]2C[C@@H](c3ccc4nonc4c3)N3CCC[C@@]123` gave NPY1 pot ag -5, NPY Y1 blocker 24*, NPY2 pot ag -16, NPY-Y1 ant conf 10 and NPY-Y2 antag ct 9.
Screening O=Cc1cn(-c2ccccc2)nc1-c1cc2cc(O)ccc2oc1=O returned NPY1 pot ag -54, NPY Y1 blocker 22*, NPY-Y2 antag 11, NPY2 pot ag -22, NPY-Y1 ant conf 19 and NPY-Y2 antag ct 14.
`COc1ccc(CNC(=O)C2CCCN2C)cc1OC` (stereo not given) gave NPY1 pot ag -1 and NPY2 pot ag 6.
Cn1c(-c2ccccc2)c(/C=N/NC(=O)c2ccc(O)cc2)c2ccccc21 was read as NPY1 pot ag 25 and NPY2 pot ag 22.
Screening N#Cc1cc([N+](=O)[O-])cnc1NCC(O)CO (stereo not given) returned NPY1 pot ag 21, NPY Y1 blocker 12, NPY-Y2 antag 1 and NPY2 pot ag -16.
`OC(COc1ccc2c(c1)CCC2)CN1CCN(c2ccccc2F)CC1` (stereo not given) gave NPY1 pot ag -25, NPY Y1 blocker 26*, NPY-Y2 antag 10, NPY2 pot ag -30, NPY-Y1 ant conf 13 and NPY-Y2 antag ct 16.
`CCC(CC)=NNC(=O)c1ccccc1OCc1ccc(F)cc1` gave NPY1 pot ag -66, NPY Y1 blocker 21*, NPY-Y2 antag 6, NPY2 pot ag -35, NPY-Y1 ant conf 4 and NPY-Y2 antag ct 7.
`COc1ccc(-c2n(CC(=O)OC3CC(C)CCC3C(C)C)c3ccccc3[n+]2C)cc1` (stereo not given) gave NPY1 pot ag -95, NPY Y1 blocker 150*, NPY2 pot ag -50, NPY-Y1 ant conf 135* and NPY-Y2 antag ct 91*.
For O=C(NC1CCCCCC1)C1Cc2ccccc2CN1C(=O)c1ccco1 (stereo not given) the results were NPY1 pot ag -4, NPY Y1 blocker 9 and NPY2 pot ag -2.
For S=c1nc[nH]c2c1[nH]c1ccccc12 the results were NPY1 pot ag -19, NPY Y1 blocker 39*, NPY-Y2 antag 2, NPY2 pot ag -21, NPY-Y1 ant conf 4 and NPY-Y2 antag ct 2.
For Cc1c(Cl)cccc1NC(=O)c1cc(C2CC2)on1 the results were NPY1 pot ag -18, NPY Y1 blocker 2, NPY-Y2 antag 6 and NPY2 pot ag -4.
For Cc1ccsc1C(=O)C1CCCN(Cc2cccn2-c2ccc(Cl)cn2)C1 (stereo not given) the results were NPY1 pot ag -36, NPY Y1 blocker 41*, NPY2 pot ag -24, NPY-Y1 ant conf 42* and NPY-Y2 antag ct 38*.
`CCC(C)NC(=O)Cn1nc([N+](=O)[O-])c(Cl)c1C` (stereo not given) gave NPY1 pot ag -15, NPY Y1 blocker 5, NPY-Y2 antag -2 and NPY2 pot ag 3.
For O=C(O)c1cc(-c2ccccc2)n(-c2ccccc2)n1 the results were NPY1 pot ag -20, NPY Y1 blocker 24*, NPY-Y2 antag 11, NPY2 pot ag -11, NPY-Y1 ant conf 5 and NPY-Y2 antag ct 10.
For Cc1cccc(C)c1NC(=S)N(Cc1ccccc1)Cc1cccs1 the results were NPY1 pot ag -28, NPY Y1 blocker 38*, NPY2 pot ag -18, NPY-Y1 ant conf 17 and NPY-Y2 antag ct 20*.
CC(C)Cc1nc2c(nnn2Cc2ccccc2F)c(=O)[nH]1 was read as NPY1 pot ag -18 and NPY2 pot ag -17.
`CCCCn1c(N)c(N(CCOC)C(=O)CCc2ccc(OC)cc2)c(=O)[nH]c1=O` gave NPY1 pot ag -17, NPY Y1 blocker 0, NPY-Y2 antag 0 and NPY2 pot ag 7.
`COc1cccc(C(=O)C2CCCN(Cc3cccn3-c3ccccn3)C2)c1` (stereo not given) gave NPY1 pot ag -46, NPY Y1 blocker 37*, NPY2 pot ag -37, NPY-Y1 ant conf 35* and NPY-Y2 antag ct 30*.
Screening COc1cccc(N2C(C(C)=O)=NN(c3ccccc3)C2c2ccc(N3CCOCC3)cc2)c1 (stereo not given) returned NPY1 pot ag -2, NPY Y1 blocker 0, NPY-Y2 antag 2 and NPY2 pot ag 9.
